Test results: ChEMBL document CHEMBL1687776, “Origin and molecular evolution of the determinant of methicillin resistance in staphylococci” (2010)
Values after ≈ are worked out from the molar mass of the structure shown.

Key:
[1] = system: Staphylococcus vitulinus; experiment: Antibacterial activity against methicillin-resistant mecA-positive Staphylococcus vitulinus SVMP03 by agar dilution method; assay type: functional; details: Mammaliicoccus vitulinus
Method in brief: (§1)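 MIC by agar dilution on Mueller-Hinton agar per CLSI guidance; resistance judged against CLSI breakpoints. Strains were animal or food isolates (type strains for S. sciuri subspecies), typed by hsp60 and/or sodA sequencing; mecA homologue carriage checked by PCR with degenerate primers. Agents tested: oxacillin, ampicillin, ceftizoxime, ceftriaxone, cefoxitin.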

[2] = system: Staphylococcus vitulinus; experiment: Antibacterial activity against methicillin-resistant mecA-positive Staphylococcus vitulinus SVMP04 by agar dilution method; assay type: functional; details: Mammaliicoccus vitulinus; method in brief: as §1
[3] = system: Staphylococcus vitulinus; experiment: Antibacterial activity against methicillin-resistant mecA-positive Staphylococcus vitulinus SVMP05 by agar dilution method; assay type: functional; details: Mammaliicoccus vitulinus; method in brief: as §1
[4] = system: Staphylococcus vitulinus; experiment: Antibacterial activity against methicillin-resistant mecA-positive Staphylococcus vitulinus SVMP06 by agar dilution method; assay type: functional; details: Mammaliicoccus vitulinus; method in brief: as §1
[5] = system: Staphylococcus vitulinus; experiment: Antibacterial activity against mecA-negative Staphylococcus vitulinus SVMN01 (ATCC 51145T) by agar dilution method; assay type: functional; details: Mammaliicoccus vitulinus
Method in brief: (§2)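 MIC by agar dilution on Mueller-Hinton agar following CLSI guidelines. Resistance was assigned using CLSI breakpoints. Agents tested were oxacillin, ampicillin, ceftizoxime, ceftriaxone and cefoxitin. Strains were from animal or food sources and identified by hsp60 and/or sodA sequencing. mecA absence was assessed by PCR with degenerate primers for mecA and its homologues.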

[6] = system: Staphylococcus vitulinus; experiment: Antibacterial activity against mecA-negative Staphylococcus vitulinus SVMN02 by agar dilution method; assay type: functional; details: Mammaliicoccus vitulinus; method in brief: as §1
[7] = system: Staphylococcus vitulinus; experiment: Antibacterial activity against mecA-negative Staphylococcus vitulinus SVMN03 by agar dilution method; assay type: functional; details: Mammaliicoccus vitulinus; method in brief: as §2
[8] = system: Staphylococcus vitulinus; experiment: Antibacterial activity against mecA-negative Staphylococcus vitulinus SVMN04 by agar dilution method; assay type: functional; details: Mammaliicoccus vitulinus; method in brief: as §1
[9] = system: Staphylococcus vitulinus; experiment: Antibacterial activity against mecA-negative Staphylococcus vitulinus SVMN05 by agar dilution method; assay type: functional; details: Mammaliicoccus vitulinus; method in brief: as §1
[10] = system: Staphylococcus vitulinus; experiment: Antibacterial activity against mecA-negative Staphylococcus vitulinus SVMN06 by agar dilution method; assay type: functional; details: Mammaliicoccus vitulinus; method in brief: as §1
[11] = system: Staphylococcus vitulinus; experiment: Antibacterial activity against mecA-negative Staphylococcus vitulinus SVMN07 by agar dilution method; assay type: functional; details: Mammaliicoccus vitulinus; method in brief: as §1
[12] = system: Staphylococcus vitulinus; experiment: Antibacterial activity against mecA-negative Staphylococcus vitulinus SVMN08 by agar dilution method; assay type: functional; details: Mammaliicoccus vitulinus; method in brief: as §2
[13] = system: Staphylococcus vitulinus; experiment: Antibacterial activity against mecA-negative Staphylococcus vitulinus SVMN09 by agar dilution method; assay type: functional; details: Mammaliicoccus vitulinus; method in brief: as §1
[14] = system: Staphylococcus vitulinus; experiment: Antibacterial activity against mecA-negative Staphylococcus vitulinus SVMN10 by agar dilution method; assay type: functional; details: Mammaliicoccus vitulinus; method in brief: as §2
[15] = system: Staphylococcus vitulinus; experiment: Antibacterial activity against mecA-negative Staphylococcus vitulinus SVMN11 by agar dilution method; assay type: functional; details: Mammaliicoccus vitulinus; method in brief: as §1
[16] = system: Staphylococcus vitulinus; experiment: Antibacterial activity against mecA-negative Staphylococcus vitulinus SVMN12 by agar dilution method; assay type: functional; details: Mammaliicoccus vitulinus; method in brief: as §1
[17] = system: Staphylococcus vitulinus; experiment: Antibacterial activity against mecA-negative Staphylococcus vitulinus SVMN13 by agar dilution method; assay type: functional; details: Mammaliicoccus vitulinus; method in brief: as §2
[18] = system: Staphylococcus vitulinus; experiment: Antibacterial activity against mecA-negative Staphylococcus vitulinus SVMN14 by agar dilution method; assay type: functional; details: Mammaliicoccus vitulinus; method in brief: as §1
[19] = system: Mammaliicoccus lentus; experiment: Antibacterial activity against mecA-negative Staphylococcus lentus ATCC 29070T by agar dilution method; assay type: functional; method in brief: as §2
[20] = system: Staphylococcus fleurettii; experiment: Antibacterial activity against methicillin-resistant mecA-positive Staphylococcus fleurettii SFMP01(CCUG 43834T) by agar dilution method; assay type: functional; details: Mammaliicoccus fleurettii; method in brief: as §1
[21] = system: Staphylococcus fleurettii; experiment: Antibacterial activity against methicillin-resistant mecA-positive Staphylococcus fleurettii SFMP02 by agar dilution method; assay type: functional; details: Mammaliicoccus fleurettii; method in brief: as §1
[22] = system: Staphylococcus fleurettii; experiment: Antibacterial activity against methicillin-resistant mecA-positive Staphylococcus fleurettii SFMP03 by agar dilution method; assay type: functional; details: Mammaliicoccus fleurettii; method in brief: as §1
[23] = system: Staphylococcus fleurettii; experiment: Antibacterial activity against methicillin-resistant mecA-positive Staphylococcus fleurettii SFMP04 by agar dilution method; assay type: functional; details: Mammaliicoccus fleurettii; method in brief: as §1
[24] = system: Staphylococcus fleurettii; experiment: Antibacterial activity against methicillin-resistant mecA-positive Staphylococcus fleurettii SFMP05 by agar dilution method; assay type: functional; details: Mammaliicoccus fleurettii; method in brief: as §1
[25] = system: Staphylococcus fleurettii; experiment: Antibacterial activity against methicillin-resistant mecA-positive Staphylococcus fleurettii SFMP06 by agar dilution method; assay type: functional; details: Mammaliicoccus fleurettii; method in brief: as §1
[26] = system: Staphylococcus fleurettii; experiment: Antibacterial activity against methicillin-resistant mecA-positive Staphylococcus fleurettii SFMP07 by agar dilution method; assay type: functional; details: Mammaliicoccus fleurettii; method in brief: as §1
[27] = system: Staphylococcus fleurettii; experiment: Antibacterial activity against methicillin-resistant mecA-positive Staphylococcus fleurettii SFMP08 by agar dilution method; assay type: functional; details: Mammaliicoccus fleurettii; method in brief: as §1
[28] = system: Staphylococcus fleurettii; experiment: Antibacterial activity against mecA-negative Staphylococcus fleurettii SFMN01 by agar dilution method; assay type: functional; details: Mammaliicoccus fleurettii; method in brief: as §2
[29] = system: Staphylococcus fleurettii; experiment: Antibacterial activity against mecA-negative Staphylococcus fleurettii SFMN02 by agar dilution method; assay type: functional; details: Mammaliicoccus fleurettii; method in brief: as §2
[30] = Antibacterial activity against methicillin-resistant mecA-positive Staphylococcus sciuri subsp. sciuri ATCC 29062T by agar dilution method; assay type: functional; details: Mammaliicoccus sciuri; method in brief: as §1
[31] = Antibacterial activity against methicillin-resistant mecA-positive Staphylococcus sciuri subsp. rodentium ATCC 700061T by agar dilution method; assay type: functional; details: Mammaliicoccus sciuri; method in brief: as §1
[32] = system: Staphylococcus vitulinus; experiment: Antibacterial activity against methicillin-resistant mecA-positive Staphylococcus vitulinus SVMP01 by agar dilution method; assay type: functional; details: Mammaliicoccus vitulinus; method in brief: as §1
[33] = system: Staphylococcus vitulinus; experiment: Antibacterial activity against methicillin-resistant mecA-positive Staphylococcus vitulinus SVMP02 by agar dilution method; assay type: functional; details: Mammaliicoccus vitulinus; method in brief: as §1
[34] = Antibacterial activity against mecA-positive Staphylococcus sciuri subsp. carnaticus ATCC 700058T by agar dilution method; details: Mammaliicoccus sciuri

## CO[C@@]1(NC(=O)Cc2cccs2)C(=O)N2C(C(=O)O)=C(COC(N)=O)CS[C@@H]21 [CEFOXITIN]
[1]
  MIC: 2 mg/L (≈ 4.68 µM)
[2]
  MIC: 1 mg/L (≈ 2.34 µM)
[3]
  MIC: 1 mg/L (≈ 2.34 µM)
[4]
  MIC: 1 mg/L (≈ 2.34 µM)
[5]
  MIC: 2 mg/L (≈ 4.68 µM)
[6]
  MIC: 1 mg/L (≈ 2.34 µM)
[7]
  MIC: 0.5 mg/L (≈ 1.17 µM)
[8]
  MIC: 1 mg/L (≈ 2.34 µM)
[9]
  MIC: 1 mg/L (≈ 2.34 µM)
[10]
  MIC: 2 mg/L (≈ 4.68 µM)
[11]
  MIC: 2 mg/L (≈ 4.68 µM)
[12]
  MIC: 0.25 mg/L (≈ 0.585 µM)
[13]
  MIC: 1 mg/L (≈ 2.34 µM)
[14]
  MIC: 0.5 mg/L (≈ 1.17 µM)
[15]
  MIC: 1 mg/L (≈ 2.34 µM)
[16]
  MIC: 1 mg/L (≈ 2.34 µM)
[17]
  MIC: 1 mg/L (≈ 2.34 µM)
[18]
  MIC: 0.5 mg/L (≈ 1.17 µM)
[19]
  MIC: 2 mg/L (≈ 4.68 µM)
[20]
  MIC: 2 mg/L (≈ 4.68 µM)
[21]
  MIC: 1 mg/L (≈ 2.34 µM)
[22]
  MIC: 8 mg/L (≈ 18.7 µM)
[23]
  MIC: 4 mg/L (≈ 9.36 µM)
[24]
  MIC: 1 mg/L (≈ 2.34 µM)
[25]
  MIC: 2 mg/L (≈ 4.68 µM)
[26]
  MIC: 1 mg/L (≈ 2.34 µM)
[27]
  MIC: 2 mg/L (≈ 4.68 µM)
[28]
  MIC: 2 mg/L (≈ 4.68 µM)
[29]
  MIC: 2 mg/L (≈ 4.68 µM)
[30]
  MIC: 2 mg/L (≈ 4.68 µM)
[31]
  MIC: 2 mg/L (≈ 4.68 µM)
[32]
  MIC: 2 mg/L (≈ 4.68 µM)
[33]
  MIC: 1 mg/L (≈ 2.34 µM)
[34]
  MIC: 2 mg/L (≈ 4.68 µM)

## CO/N=C(\C(=O)N[C@@H]1C(=O)N2C(C(=O)O)=CCS[C@H]12)c1csc(N)n1 [CEFTIZOXIME]
[1]
  MIC: 0.5 mg/L (≈ 1.3 µM)
[2]
  MIC: 0.5 mg/L (≈ 1.3 µM)
[3]
  MIC: 1 mg/L (≈ 2.61 µM)
[4]
  MIC: 0.5 mg/L (≈ 1.3 µM)
[5]
  MIC: 4 mg/L (≈ 10.4 µM)
[6]
  MIC: 1 mg/L (≈ 2.61 µM)
[7]
  MIC: 0.25 mg/L (≈ 0.652 µM)
[8]
  MIC: 0.5 mg/L (≈ 1.3 µM)
[9]
  MIC: 0.5 mg/L (≈ 1.3 µM)
[10]
  MIC: 0.5 mg/L (≈ 1.3 µM)
[11]
  MIC: 0.5 mg/L (≈ 1.3 µM)
[12]
  MIC: 0.25 mg/L (≈ 0.652 µM)
[13]
  MIC: 0.5 mg/L (≈ 1.3 µM)
[14]
  MIC: 0.25 mg/L (≈ 0.652 µM)
[15]
  MIC: 1 mg/L (≈ 2.61 µM)
[16]
  MIC: 0.5 mg/L (≈ 1.3 µM)
[17]
  MIC: 0.25 mg/L (≈ 0.652 µM)
[18]
  MIC: 0.5 mg/L (≈ 1.3 µM)
[19]
  MIC: 1 mg/L (≈ 2.61 µM)
[20]
  MIC: 32 mg/L (≈ 83.5 µM)
[21]
  MIC: 32 mg/L (≈ 83.5 µM)
[22]
  MIC: 128 mg/L (≈ 334 µM)
[23]
  MIC: 64 mg/L (≈ 167 µM)
[24]
  MIC: 4 mg/L (≈ 10.4 µM)
[25]
  MIC: 32 mg/L (≈ 83.5 µM)
[26]
  MIC: 4 mg/L (≈ 10.4 µM)
[27]
  MIC: 32 mg/L (≈ 83.5 µM)
[28]
  MIC: 2 mg/L (≈ 5.22 µM)
[29]
  MIC: 2 mg/L (≈ 5.22 µM)
[30]
  MIC: 2 mg/L (≈ 5.22 µM)
[31]
  MIC: 2 mg/L (≈ 5.22 µM)
[32]
  MIC: 0.5 mg/L (≈ 1.3 µM)
[33]
  MIC: 0.5 mg/L (≈ 1.3 µM)
[34]
  MIC: 2 mg/L (≈ 5.22 µM)
